Results pooled from the literature.
Each line is one published result; the experiments were not run side by side.
Target: Phosphatidylinositol 4-phosphate 5-kinase type-1 gamma (PIP5K1C, Homo sapiens, UniProt O60331)

Structure (SMILES)	test	setting	measurement	result
Cc1ccc(C(=O)Nc2ccc(CN3CCN(C)CC3)c(C(F)(F)F)c2)cc1C#Cc1cnc2cccnn12	cell-free assay	23.5 nM	remaining signal	100%
CN1CC(Oc2cnc(C#N)cc2-c2ccn3nc(NC(=O)C4CC4)cc3c2)C1	enzyme activity, inhibitor	1 µM	inhibition	-3%
O=C(CSc1nc2nccnc2c(=O)n1CCc1ccccc1)Nc1nccs1	enzyme activity, inhibitor	10 µM	inhibition	12%
COc1cc(Cl)c(C(=O)N[C@@H](CN[C@H]2CC[C@@H](N)CC2)Cc2ccc(C#N)cc2)cc1-c1ccc(CN[C@H](C)c2ccc(C)cc2)o1	enzyme activity, inhibitor	1 µM	remaining activity	96%
Nc1ncnc2occ(-c3ccc(NC(=O)Nc4cc(C(F)(F)F)ccc4F)cc3)c12	cell-free assay	20 µM	remaining signal	0%
Cc1cnc(NC2CCOCC2)nc1-n1cnc(C(=O)NC(CN)c2cc(F)cc(Cl)c2)c1 (centres unmarked)	enzyme activity, inhibitor, radiometric	1 µM	remaining activity	96%
Cc1ccc(NC(=O)c2ccc(C)c(C(F)(F)F)c2)cc1C#Cc1nn(C2CCC(O)CC2)c2ncnc(N)c12 (centres unmarked)	cell-free assay	10 µM	remaining signal	98%
CC1=C(C#N)C(c2ccc3c(c2)c(NC(=O)c2ccccc2C)nn3C)C(C#N)=C(C)N1	cell-free assay, competition with immobilised ligand	1 µM	remaining binding	91%
CS(=O)(=O)Nc1cccc(-c2csc(NC(=O)CSc3nc4nccnc4c(=O)n3CCc3ccccc3)n2)c1	enzyme activity, inhibitor	10 µM	inhibition	0%
CNCc1ccccc1-c1csc([C@@H](C)Nc2nc(C)nc3cc(OC)c(OC)cc23)c1	cell-free assay, competition with immobilised ligand	1 µM	remaining binding	88%
Cc1cc(NC(=O)c2cccc3cc(-c4cccc5[nH]nc(N)c45)ccc23)ccc1F	enzyme activity, inhibitor	0.1 µM	activity vs control	110%
